Measured values as given in ChEMBL document CHEMBL2163327, “Design, synthesis, and evaluation of potential prodrugs of DFMO for reductive activation” (Bioorg Med Chem Lett, 2012).

Key:
Trypanosoma brucei [1] = assay: Activity of His-tagged Trypanosoma brucei nitroreductase assessed as oxidation of NADH
Outline: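 Purified His-tagged T. brucei nitroreductase (TbNTR) incubated with test compound; NADH consumption followed as change in absorbance at 340 nm.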

Trypanosoma brucei [2] = assay: Antitrypanosomal activity against wild type Trypanosoma brucei bloodstream form assessed as growth inhibition after 3 days by Alamar blue assay; type: functional, organism-based; conditions: 72 h
Outline: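 Bloodstream-form T. brucei seeded at 1 × 10³ per mL in growth medium with a range of test compound concentrations; 3 days at 37 °C, then alamarBlue added and incubation continued 16 h before reading.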

Trypanosoma brucei [3] = assay: Antitrypanosomal activity against Trypanosoma brucei bloodstream form overexpressing nitroreductase assessed as growth inhibition after 3 days by Alamar blue assay; type: functional, organism-based; conditions: 72 h
Outline: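 Bloodstream-form T. brucei induced to express elevated nitroreductase, with non-induced parasites as controls. Parasites seeded at 1 × 10³ mL⁻¹ in growth medium with a range of test-compound concentrations and incubated 3 days at 37 °C. alamarBlue was then added for a further 16 h as the viability read-out.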

Row | SMILES | Activity (Trypanosoma brucei [1]) [nmol/min/mg] | IC50 (Trypanosoma brucei [2]) [µM] | IC50 (Trypanosoma brucei [3]) [µM]
1 | NCCCC(NC(=O)OCc1ccc([N+](=O)[O-])cc1F)(C(=O)O)C(F)F (configuration not stated) | 227 | > 100 | –
2 | NCCCC(NC(=O)OCc1ccc([N+](=O)[O-])cc1)(C(=O)O)C(F)F (configuration not stated) | 42 | > 100 | –
3 | NCCCC(N)(C(=O)OCc1ccc([N+](=O)[O-])cc1F)C(F)F (configuration not stated) | 203 | > 100 | –
4 | NC(CCCNC(=O)OCc1ccc([N+](=O)[O-])cc1F)(C(=O)O)C(F)F (configuration not stated) | 260 | 39.5 | 39.9
5 | NCCCC(N)(C(=O)OCc1ccc([N+](=O)[O-])cc1)C(F)F (configuration not stated) | 60 | > 100 | –
6 | O=C(NCCCC(NC(=O)OCc1ccc([N+](=O)[O-])cc1)(C(=O)O)C(F)F)OCc1ccc([N+](=O)[O-])cc1 (configuration not stated) | 140 | > 100 | –
7 | CC1CS(=O)(=O)CCN1/N=C/c1ccc([N+](=O)[O-])o1 (configuration not stated) [NIFURTIMOX] | 423 | 1.83 | 0.26
8 | NCCCC(N)(C(=O)O)C(F)F (configuration not stated) [EFLORNITHINE] | 21 | 8.3 | –
9 | O=C(NCCCC(NC(=O)OCc1ccc([N+](=O)[O-])cc1F)(C(=O)O)C(F)F)OCc1ccc([N+](=O)[O-])cc1F (configuration not stated) | 312 | > 100 | –
10 | NC(CCCNC(=O)OCc1ccc([N+](=O)[O-])cc1)(C(=O)O)C(F)F (configuration not stated) | 33 | > 100 | –
